Measurements from ChEMBL document CHEMBL5214901 (J Med Chem, 2021).
Activity calls are given as the source filed them. The calls are words filed in the database; no cut-off is given here.

Experiments:
Human alphaherpesvirus 1 [1] = assay: Antiviral activity against HSV-1 R8102 infected in HEK293T cells assessed as inhibition of viral replication using ONPG as substrate incubated for 1 hrs followed by viral infection measured after 90 mins by microplate reader analysis; type: functional, organism-based; conditions: dose <= 1000.0 µM, DDE = dose-dependent effect
How it was run: (§1)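 Peptides were dissolved at 10 mM (stock) in serum-free DMEM and neutralized with Tris-HCl. 293T cells (low endogenous αvβ6/αvβ8) were pretreated with increasing peptide concentrations for 1 h at 37 °C. Cells were then infected with lacZ-reporter R8102 at MOI 5 PFU/cell for 90 min at 37 °C with peptide. After rinsing, cells were incubated 8 h without peptide. Infection was read as β-galactosidase activity with ONPG; triplicate, SD.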

Human alphaherpesvirus 1 [2] = assay: Antiviral activity against HSV-1 K26GFP infected in J cells expressing nectin1 plus alphavbeta6/alphavbeta8 integrin assessed as alphavbeta6/alphavbeta8 receptor internalization at 700 uM incubated for 1 hrs followed by viral infection by flow cytometry assay; type: functional, organism-based
How it was run: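 Transfected J cells expressed nectin1 plus both αvβ6 and αvβ8 (48 h post-transfection) and were treated with 700 μM peptide for 1 h at 37 °C. Surface β6 and β8 were stained for 1 h at 4 °C with APC-conjugated mAbs outside the RGD-binding site. Nectin1 was stained with R1.302 plus APC secondary. Read-out was flow cytometry APC MFI of gated cells, ≥10 000 events; triplicates ± SD.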

Human alphaherpesvirus 1 [3] = assay: Antiviral activity against HSV-1 K26GFP infected in J cells expressing nectin1 plus alphavbeta8 integrin at 700 uM incubated for 48 hrs followed by viral infection measured after 16 hrs by fluorescent microscopy; type: functional, organism-based; conditions: time 64.0 hrs
How it was run: (§2)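 J cells were transfected with nectin1 (75 ng DNA/24 well) plus αv+β6, αv+β8, or both integrin plasmids (300 ng each). Total DNA was made up to 675 ng with Erb-2 plasmid. At 48 h, cells got 700 μM peptide for 1 h at 37 °C, then K26GFP at 1 PFU/cell for 90 min with peptide. Acid wash (pH 3), then 16 h without peptide. EGFP was read by fluorescence microscopy and flow cytometry MFI (≥10 000 events); triplicates ± SD.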

Human alphaherpesvirus 1 [4] = assay: Antiviral activity against HSV-1 R8102 infected in HEK293T cells assessed as inhibition of viral replication at 500 to 1000 uM using ONPG as substrate incubated for 1 hrs followed by viral infection measured after 90 mins by microplate reader analysis relative to control; type: functional; parameters: scale not given: the % may be the effect or the level left; conditions: dose 500-1000 µM; how it was run: as §1
Human alphaherpesvirus 1 [5] = assay: Antiviral activity against HSV-1 K26GFP infected in J cells expressing nectin1 plus alphavbeta6 integrin at 700 uM incubated for 48 hrs followed by viral infection measured after 16 hrs by fluorescent microscopy; type: functional, organism-based; conditions: time 64.0 hrs; how it was run: as §2
Human alphaherpesvirus 1 [6] = assay: Antiviral activity against HSV-1 K26GFP infected in J cells expressing nectin1 plus alphavbeta6/alphavbeta8 integrin at 700 uM incubated for 48 hrs followed by viral infection measured after 16 hrs by fluorescent microscopy; type: functional, organism-based; conditions: time 64.0 hrs; how it was run: as §2
Human alphaherpesvirus 1 [7] = assay: Inhibition of HSV-1 soluble gH binding to alphavbeta6/alphavbeta8 integrin expressed in […] J cells at 700 uM incubated for 1 hr by flow cytometry assay; type: cell-based
How it was run: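 J cells were transfected with nectin1 plus αvβ6 and αvβ8 and, 48 h later, exposed to 700 μM peptide for 1 h at 37 °C. They were then incubated for 1 h at 4 °C with 2 μM One-STrEP-tagged soluble gH in DMEM/5% FBS/30 mM HEPES. Soluble gB served as the control protein. Binding was detected with PE-Strep-Tactin (1 h, 4 °C) as flow cytometry MFI (≥10 000 events); triplicates ± SD.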

Integrin alpha-V/beta-6 = Integrin alpha-V/beta-6 (Homo sapiens, UniProt P06756+P18564); assay: Inhibition of human recombinant integrin alphavbeta6 incubated for 1 hr by ELISA assay; type: protein-complex assay
Sequence of Integrin alpha-V/beta-6 (P06756 31-889 limits assumed): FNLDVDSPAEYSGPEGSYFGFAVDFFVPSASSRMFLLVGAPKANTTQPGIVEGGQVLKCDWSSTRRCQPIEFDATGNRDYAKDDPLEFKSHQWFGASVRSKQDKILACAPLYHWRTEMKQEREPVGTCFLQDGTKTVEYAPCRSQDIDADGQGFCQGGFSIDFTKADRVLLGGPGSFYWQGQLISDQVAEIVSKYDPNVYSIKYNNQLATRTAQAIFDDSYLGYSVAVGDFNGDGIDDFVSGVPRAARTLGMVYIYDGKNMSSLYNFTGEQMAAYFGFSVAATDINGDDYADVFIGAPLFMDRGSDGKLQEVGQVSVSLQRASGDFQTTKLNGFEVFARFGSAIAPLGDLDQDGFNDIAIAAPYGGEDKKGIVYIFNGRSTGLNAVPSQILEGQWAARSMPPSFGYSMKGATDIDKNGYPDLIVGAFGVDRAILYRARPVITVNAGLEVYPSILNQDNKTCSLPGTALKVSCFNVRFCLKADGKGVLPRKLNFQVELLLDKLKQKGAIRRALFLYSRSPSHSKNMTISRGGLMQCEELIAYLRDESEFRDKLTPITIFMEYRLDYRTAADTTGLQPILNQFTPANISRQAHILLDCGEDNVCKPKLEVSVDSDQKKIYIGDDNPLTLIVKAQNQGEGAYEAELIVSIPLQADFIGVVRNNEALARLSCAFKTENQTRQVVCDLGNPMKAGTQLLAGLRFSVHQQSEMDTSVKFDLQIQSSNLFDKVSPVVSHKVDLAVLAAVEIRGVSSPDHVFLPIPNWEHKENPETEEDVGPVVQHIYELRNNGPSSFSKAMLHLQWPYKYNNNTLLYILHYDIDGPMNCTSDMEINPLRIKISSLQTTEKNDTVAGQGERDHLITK
Sequence of Integrin alpha-V/beta-6 (P06756 891-1048 limits assumed): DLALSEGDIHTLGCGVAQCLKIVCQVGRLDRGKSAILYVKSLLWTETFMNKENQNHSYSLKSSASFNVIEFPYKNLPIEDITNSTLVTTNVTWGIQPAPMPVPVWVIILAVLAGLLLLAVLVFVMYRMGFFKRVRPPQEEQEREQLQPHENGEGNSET
Sequence of Integrin alpha-V/beta-6 (P18564 22-788 limits assumed): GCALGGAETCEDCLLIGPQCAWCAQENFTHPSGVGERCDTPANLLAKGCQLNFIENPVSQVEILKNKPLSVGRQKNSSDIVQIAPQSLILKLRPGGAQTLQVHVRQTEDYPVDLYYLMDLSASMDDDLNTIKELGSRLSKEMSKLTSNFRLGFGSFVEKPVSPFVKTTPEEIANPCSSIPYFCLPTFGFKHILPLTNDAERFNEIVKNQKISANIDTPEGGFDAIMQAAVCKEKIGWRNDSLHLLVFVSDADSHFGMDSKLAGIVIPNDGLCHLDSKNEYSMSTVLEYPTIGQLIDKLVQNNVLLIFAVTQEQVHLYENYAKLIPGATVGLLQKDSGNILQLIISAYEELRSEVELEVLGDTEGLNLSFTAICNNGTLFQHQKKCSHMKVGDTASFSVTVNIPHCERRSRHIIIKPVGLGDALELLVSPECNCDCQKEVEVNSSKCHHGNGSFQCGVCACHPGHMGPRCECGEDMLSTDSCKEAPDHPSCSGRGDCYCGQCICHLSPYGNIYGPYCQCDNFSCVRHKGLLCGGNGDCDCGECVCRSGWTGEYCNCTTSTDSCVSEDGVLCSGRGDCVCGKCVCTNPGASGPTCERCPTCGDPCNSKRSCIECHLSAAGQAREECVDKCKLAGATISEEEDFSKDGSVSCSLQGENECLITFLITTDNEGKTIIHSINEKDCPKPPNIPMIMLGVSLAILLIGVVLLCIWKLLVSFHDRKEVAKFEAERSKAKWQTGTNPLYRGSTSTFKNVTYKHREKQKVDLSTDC

## CN1C(=O)[C@H](C2CCCCC2)NC(=O)[C@H](CC(=O)O)NC(=O)CNC(=O)[C@H](CCCNC(=N)N)NC(=O)CC[C@H]1C(N)=O
Human alphaherpesvirus 1 [1]
  Activity: Dde
Human alphaherpesvirus 1 [2]
  Activity: Active
Human alphaherpesvirus 1 [3]
  Activity: Active
Human alphaherpesvirus 1 [4]
  Activity: 70%
Human alphaherpesvirus 1 [5]
  Activity: Active
Human alphaherpesvirus 1 [6]
  Activity: Active
Human alphaherpesvirus 1 [7]
  inhibition: Active

## CC(C)C[C@H](NC(=O)[C@H](CO)NC(=O)[C@H](CC(=O)O)NC(=O)[C@H](CC(C)C)NC(=O)[C@H](CC(=O)O)NC(=O)[C@@H](NC(=O)[C@@H](N)CCCNC(=N)N)[C@@H](C)O)C(=O)N[C@@H](CCCNC(=N)N)C(=O)N[C@H](C(=O)O)[C@@H](C)O
Integrin alpha-V/beta-6
  IC50: 38 nM

## N=C(N)NCCC[C@@H]1NC(=O)CC[C@@H](C(N)=O)NC(=O)[C@H](C2CCCCC2)NC(=O)[C@H](CC(=O)O)NC(=O)CNC1=O
Human alphaherpesvirus 1 [1]
  Activity: Dde
Human alphaherpesvirus 1 [5]
  Activity: Active

## CN1C(=O)CNC(=O)[C@H](CCCNC(=N)N)NC(=O)CC[C@@H](C(N)=O)NC(=O)[C@H](C2CCCCC2)NC(=O)[C@@H]1CC(=O)O
Integrin alpha-V/beta-6
  IC50: > 5000 nM
